For orientation: pKd means −log10 of the Kd, conventionally taken in molar units.

pKd: −log10 of the molar value. Calls of active or inactive are those of the source. The rule behind the calls is not given here.

Assay [1] relates to Mus musculus. In words: Antihypersensitivity in 1 ug/kg/min AngII infused C57BL/6 mouse assessed as reduction in medial hypertrophy at 50 mg/kg, ip for 4 weeks by F4/80 staining analysis. The class given is functional, organism-based. In short, it runs like this: (§1)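 Male C57BL/6 mice with subcutaneous osmotic minipumps delivering AngII (1.0 μg kg−1 min−1, 28 days); from 2 days post-implantation, 50 mg kg−1 ip once daily (vehicle DMSO). Aortas formalin-fixed, paraffin 5 µm sections. H&E sections quantified for wall thickness; F4/80 IHC (DAB) quantified as reciprocal brown intensity excluding adventitia. Mean + SEM, one-way ANOVA with Tukey.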

The species named for assay [2] is Rattus norvegicus. In words: Downregulation of Spry2 gene expression in rat aorta pretreated with compound at 500 nM followed by AngII addition measured by ChIP assay. The class given is functional, tissue-based.
Assay [3] deals with VSMC. In words: Downregulation of Tgif1 gene expression in human VSMC cells pretreated with compound at 250 to 500 nM followed by AngII addition measured by RT-qPCR analysis. The class given is functional, cell-based. The settings on record: dose 250-500 nM. (In qPCR the cycle at which signal appears reflects the starting amount.)
For assay [4], the system named is Mus musculus. In words: Antihypersensitivity in 1 ug/kg/min AngII infused C57BL/6 mouse assessed as reduction in inflammation at 50 mg/kg, ip for 4 weeks by F4/80 staining analysis. The class given is functional, organism-based. In short, it runs like this: as §1
The species named for assay [5] is Rattus norvegicus. The experiment in a line: Downregulation of Foxp1 gene expression in rat aorta pretreated with compound at 500 nM followed by AngII addition measured by ChIP assay. The class given is functional, tissue-based.
Assay [6] relates to Mus musculus. In words: Antihypersensitivity in 1 ug/kg/min AngII infused C57BL/6 mouse assessed as reduction in systolic blood pressure at 50 mg/kg, ip for 4 weeks. The class given is functional, organism-based. The gist of the method:
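Male C57BL/6 mice infused with AngII via subcutaneous osmotic minipump (1.0 μg kg−1 min−1, 28 days); 50 mg kg−1 ip once daily starting 2 days post-implantation, vehicle DMSO. Systolic pressure by tail cuff during week 4. n = 7–8 mice/group, mean + SEM, one-way ANOVA with Tukey.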

The species named for assay [7] is Rattus norvegicus. In words: Downregulation of Tgif1 gene expression in rat aorta pretreated with compound at 500 nM followed by AngII addition measured by ChIP assay. The class given is functional, tissue-based.
The test system of assay [8] is VSMC. The experiment in a line: Downregulation of Flt gene expression in human VSMC cells pretreated with compound at 250 to 500 nM followed by AngII addition measured by RT-qPCR analysis. The class given is functional, cell-based. As to conditions: dose 250-500 nM.
In assay [9] the test system is VSMC. The experiment in a line: Downregulation of Spry2 gene expression in human VSMC cells pretreated with compound at 250 to 500 nM followed by AngII addition measured by RT-qPCR analysis. The class given is functional, cell-based. The settings on record: dose 250-500 nM.
The nature of assay [10]: Binding affinity of BRD2 (unknown origin) assessed as dissociation constant. Further details: species or system Homo sapiens.
The subject of assay [11] is VSMC. In words: Downregulation of ESM1 gene expression in human VSMC cells pretreated with compound at 250 to 500 nM followed by AngII addition measured by RT-qPCR analysis. The class given is functional, cell-based. The settings on record: dose 250-500 nM.
In assay [12] the test system is VSMC. The experiment in a line: Downregulation of Egr2 gene expression in human VSMC cells pretreated with compound at 250 to 500 nM followed by AngII addition measured by RT-qPCR analysis. As to conditions: dose 250-500 nM. The class given is functional, cell-based.
Assay [13] concerns VSMC. In words: Downregulation of Fst gene expression in human VSMC cells pretreated with compound at 250 to 500 nM followed by AngII addition measured by RT-qPCR analysis. The class given is functional, cell-based. The settings on record: dose 250-500 nM.
Assay [14] has as its system VSMC. In words: Downregulation of Foxp1 gene expression in human VSMC cells pretreated with compound at 250 to 500 nM followed by AngII addition measured by RT-qPCR analysis. The class given is functional, cell-based. The settings on record: dose 250-500 nM.
Assay [15] deals with VSMC. The experiment in a line: Downregulation of Fgf2 gene expression in human VSMC cells pretreated with compound at 250 to 500 nM followed by AngII addition measured by RT-qPCR analysis. The class given is functional, cell-based. The settings on record: dose 250-500 nM.
The species named for assay [16] is Rattus norvegicus. The experiment in a line: Downregulation of Fgf2 gene expression in rat aorta pretreated with compound at 500 nM followed by AngII addition measured by ChIP assay. The class given is functional, tissue-based.
Assay [17] is filed under the species Rattus norvegicus. In words: Downregulation of fst gene expression in rat aorta pretreated with compound at 500 nM followed by AngII addition measured by ChIP assay. The class given is functional, tissue-based.
The species named for assay [18] is Rattus norvegicus. The experiment in a line: Downregulation of ESM1 gene expression in rat aorta pretreated with compound at 500 nM followed by AngII addition measured by ChIP assay. The class given is functional, tissue-based.

Consider `Cc1sc2c(c1C)C(c1ccc(Cl)cc1)=N[C@@H](CC(=O)OC(C)(C)C)c1nnc(C)n1-2`, for which the outcome in the assay with Mus musculus [1], in the assay listed under Rattus norvegicus [2], with VSMC [3], with Mus musculus [4], in the assay filed under Rattus norvegicus [5] and with Mus musculus [6] was Active. In addition, the outcome in the assay listed under Rattus norvegicus [7], in the assay with VSMC [8], with VSMC [9], in the assay with VSMC [11], in the assay on VSMC [12] and with VSMC [13] was Active. Further, the outcome in the assay with VSMC [14], with VSMC [15], in the assay filed under Rattus norvegicus [16], in the assay filed under Rattus norvegicus [17] and in the assay filed under Rattus norvegicus [18] was Active. Moreover, the negative-log Kd (pKd) in [10] was about 6.89.

Source of the values: ChEMBL document CHEMBL5712894, “Regulation of angiotensin II actions by enhancers and super-enhancers in vascular smooth muscle cells” (Nat Commun, 2017).
